The target of assay [1] is GABA-A receptor; anion channel. Put plainly: Inhibitory concentration against [3H]flunitrazepam binding to benzodiazepine receptor from bovine cerebral cortex. In kind it is tissue-based. The method, boiled down:
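Membranes from bovine cerebral cortex were homogenized in 0.32 M sucrose with protease inhibitors, osmotically shocked, and suspended in 50 mM Tris-HCl pH 7.4. Membrane (0.5 mg protein) was incubated with 0.9 nM [3H]flunitrazepam at 0 °C for 90 min, then filtered and counted. Nonspecific binding was defined with 10 µM diazepam. IC50 came from log-probit analysis of six to eight concentrations in triplicate; values are means ± SEM of four determinations.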

The target of assay [2] is T1, GABA-A receptor; anion channel (Bos taurus) (UniProt P10063+P08220+P20237+P08219+P10064+P22300). Description: Percentage inhibition of [3H]flunitrazepam binding to benzodiazepine receptor from bovine cerebral cortex at a concentration of 250 uM. It is filed as tissue-based.
The test system of assay [3] is Mus musculus. Description: Dose required to induce convulsions in mice treated with subcutaneous PTZ (40 mg/kg). The following applies: sc. In kind it is functional. In outline: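 Groups of 10 mice received graded ip doses (0.1 mL) suspended in 1% carboxymethylcellulose, or vehicle alone. A subconvulsant PTZ dose of 40 mg/kg followed 30 min later. ED50 is the dose inducing convulsions in 50% of mice.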

Assay [4] has as its target T1, GABA-A receptor; anion channel (Bos taurus). Description: Relative binding to GABA-A benzodiazepine receptor in the presence and absence of GABA (GABA shift). It is filed as protein-complex assay. In outline: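 Exhaustively washed bovine cortical membranes were used. Binding inhibition used 0.9 nM [3H]flunitrazepam at 0 °C for 90 min in 50 mM Tris-HCl pH 7.4. IC50 was determined by log-probit analysis without and with 10 µM GABA. Ratio = IC50 without GABA / IC50 with GABA.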

The subject of assay [5] is Mus musculus. Description: Antagonism of Diazepam anticonvulsant effect in mice treated with 60 mg/kg PTZ. It is filed as functional.

Compound `COc1ccc2[nH]cc(C(=O)C(=O)N[C@H](C)C(=O)O)c2c1` showed an IC50 in assay [1] of 170 µM. In turn, `C[C@@H](NC(=O)C(=O)c1c[nH]c2ccccc12)C(=O)O` came in with an IC50 in assay [1] of 304 µM. Further, the inhibition in assay [2] was found to be 32%. For `CCOC(=O)[C@@H](C)NC(=O)C(=O)c1c[nH]c2ccccc12`, in assay [1], the IC50 is 17 µM. As to `O=C(N[C@@H](Cc1ccccc1)C(=O)O)C(=O)c1c[nH]c2ccc([N+](=O)[O-])cc12`, the IC50 in assay [1] came to 4 µM.

As to `CCOC(=O)[C@H](Cc1ccccc1)NC(=O)C(=O)c1c[nH]c2ccc(OC)cc12`, the inhibition in assay [2] came to 77%. On to `CCOC(=O)[C@H](Cc1ccccc1)NC(=O)C(=O)c1c[nH]c2ccc(Br)cc12`, for which, in assay [1], the IC50 worked out at 55 µM.

On to `COc1ccc2[nH]cc(C(=O)C(=O)N[C@H](Cc3ccccc3)C(=O)O)c2c1`, for which the inhibition in assay [2] was determined as 18%. `COc1ccc2[nH]cc(C(=O)C(=O)N[C@@H](C)C(=O)O)c2c1` showed an IC50 in assay [1] of 22 µM. Consider `CCOC(=O)[C@H](C)NC(=O)C(=O)c1c[nH]c2ccc(Br)cc12`, for which the IC50 in assay [1] worked out at 0.18 µM. Moreover, the ED50 in assay [3] was determined as 40 mg/kg; in assay [5], 50 mg/kg. Moreover, the Ratio in assay [4] was 0.78.

In turn, `CCOC(=O)C(C)NC(=O)C(=O)c1c[nH]c2ccccc12` (configuration not stated) registered an IC50 in assay [1] of 13 µM. Same read-out and setting: the figure for `CC(NC(=O)C(=O)c1c[nH]c2ccc(Br)cc12)C(=O)O` (configuration not stated) is 40 µM.

As to `O=C(N[C@H](Cc1ccccc1)C(=O)O)C(=O)c1c[nH]c2ccccc12`, the inhibition in assay [2] worked out at 32%. On the same count and under the same terms, the figure for `CCOC(=O)[C@@H](Cc1ccccc1)NC(=O)C(=O)c1c[nH]c2ccccc12` is 55%. `O=C(NC(Cc1ccccc1)C(=O)O)C(=O)c1c[nH]c2ccc(Br)cc12` (configuration not stated) returned an IC50 in assay [1] of 158 µM.

Turning to `CCOC(=O)[C@@H](Cc1ccccc1)NC(=O)C(=O)c1c[nH]c2ccc(Cl)cc12`, the IC50 in assay [1] is 45 µM. In turn, `CCOC(=O)[C@@H](Cc1ccccc1)NC(=O)C(=O)c1c[nH]c2ccc(OC)cc12` had an inhibition in assay [2] of 30%. As for `CCOC(=O)[C@@H](Cc1ccccc1)NC(=O)C(=O)c1c[nH]c2ccc([N+](=O)[O-])cc12`, the IC50 in assay [1] came to 2.8 µM.

In assay [1], `O=C(N[C@@H](Cc1ccccc1)C(=O)O)C(=O)c1c[nH]c2ccc(Cl)cc12` registered an IC50 of 12 µM. In assay [2], `CCOC(=O)[C@H](Cc1ccccc1)NC(=O)C(=O)c1c[nH]c2ccccc12` displayed an inhibition of 69%.

For the compound `O=C(N[C@@H](Cc1ccccc1)C(=O)O)C(=O)c1c[nH]c2ccc(Br)cc12`, the IC50 in assay [1] stood at 60 µM.

For `C[C@@H](NC(=O)C(=O)c1c[nH]c2ccc([N+](=O)[O-])cc12)C(=O)O`, the IC50 in assay [1] amounted to 19 µM. As for `CCOC(=O)[C@@H](C)NC(=O)C(=O)c1c[nH]c2ccc(Br)cc12`, in assay [1], the IC50 stood at 52 µM. The Ratio in assay [4] was determined as 0.85. In assay [1], `CCOC(=O)[C@H](C)NC(=O)C(=O)c1c[nH]c2ccc([N+](=O)[O-])cc12` displayed an IC50 of 0.07 µM. The ED50 in assay [3] turned out to be 150 mg/kg; in assay [5], 100 mg/kg. The Ratio in assay [4] worked out at 0.67. The compound `CCOC(=O)[C@@H](C)NC(=O)C(=O)c1c[nH]c2ccc(Cl)cc12` gave an IC50 in assay [1] of 25 µM. For the same compound, in assay [4], the Ratio is 0.92. As for `C[C@@H](NC(=O)C(=O)c1c[nH]c2ccc(Cl)cc12)C(=O)O`, in assay [1], the IC50 is 46 µM.

The compound `O=C(N[C@H](Cc1ccccc1)C(=O)O)C(=O)c1c[nH]c2ccc(Cl)cc12` had an IC50 in assay [1] of 48 µM. Compound `COc1ccc2[nH]cc(C(=O)C(=O)N[C@@H](Cc3ccccc3)C(=O)O)c2c1` came in with an inhibition in assay [2] of 50%.

`CCOC(=O)[C@@H](C)NC(=O)C(=O)c1c[nH]c2ccc([N+](=O)[O-])cc12`: the 50% inhibitory concentration (IC50) in assay [1] came to 3 µM. The Ratio in assay [4] stood at 0.79. `CCOC(=O)[C@H](Cc1ccccc1)NC(=O)C(=O)c1c[nH]c2ccc([N+](=O)[O-])cc12` yielded an IC50 in assay [1] of 0.1 µM. The same measure, in the same setting: the figure for `CC(NC(=O)C(=O)c1c[nH]c2ccccc12)C(=O)O` (configuration not stated) is 105 µM. In assay [1], `CCOC(=O)[C@H](C)NC(=O)C(=O)c1c[nH]c2ccc(Cl)cc12` registered an IC50 of 0.15 µM. Also, the Ratio in assay [4] is 0.9. `O=C(N[C@@H](Cc1ccccc1)C(=O)O)C(=O)c1c[nH]c2ccccc12`: in assay [2], the inhibition is 47%.

The compound `CCOC(=O)[C@H](Cc1ccccc1)NC(=O)C(=O)c1c[nH]c2ccc(Cl)cc12` registered an IC50 in assay [1] of 30 µM. On to `CCOC(=O)[C@H](C)NC(=O)C(=O)c1c[nH]c2ccccc12`, for which, in assay [1], the IC50 was found to be 7.5 µM. Same read-out and setting: the figure for `C[C@H](NC(=O)C(=O)c1c[nH]c2ccc(Cl)cc12)C(=O)O` is 5.01 µM. On the same count and under the same terms, the figure for `O=C(N[C@H](Cc1ccccc1)C(=O)O)C(=O)c1c[nH]c2ccc([N+](=O)[O-])cc12` is 21 µM; for `CCOC(=O)C(Cc1ccccc1)NC(=O)C(=O)c1c[nH]c2ccc(Br)cc12` (configuration not stated) it is 180 µM; for `CCOC(=O)[C@@H](C)NC(=O)C(=O)c1c[nH]c2ccc(OC)cc12` it is 110 µM. On the same count and under the same terms, the figure for `CCOC(=O)[C@@H](Cc1ccccc1)NC(=O)C(=O)c1c[nH]c2ccc(Br)cc12` is 220 µM; for `C[C@@H](NC(=O)C(=O)c1c[nH]c2ccc(Br)cc12)C(=O)O` it is 80 µM. `C[C@H](NC(=O)C(=O)c1c[nH]c2ccc([N+](=O)[O-])cc12)C(=O)O` returned an IC50 in assay [1] of 3 µM. Same read-out and setting: the figure for `C[C@H](NC(=O)C(=O)c1c[nH]c2ccccc12)C(=O)O` is 48 µM. The compound `O=C(N[C@H](Cc1ccccc1)C(=O)O)C(=O)c1c[nH]c2ccc(Br)cc12` yielded an IC50 in assay [1] of 245 µM. Besides, the inhibition in assay [2] worked out at 51%. On to `CCOC(=O)[C@H](C)NC(=O)C(=O)c1c[nH]c2ccc(OC)cc12`, for which the IC50 in assay [1] was determined as 0.9 µM. Same read-out and setting: the figure for `C[C@H](NC(=O)C(=O)c1c[nH]c2ccc(Br)cc12)C(=O)O` is 7.1 µM.

The term IC50 denotes the concentration that gives 50% inhibition. High values mean weaker potency, low ones greater potency. A word on the inhibition: it is the drop in the measured response relative to a control, in per cent. Usually ED50 stands for the dose that gives a 50% effect, or the effect in half of the subjects. Low readings indicate an effect at a small dose, high ones a need for a large dose.
